From ChEMBL document CHEMBL1121714, “Nonsteroidal antiinflammatory agents. 2. Synthesis of 4',5-disubstituted 3-biphenylylacetic acids and their derivatives with antiinflammatory and analgesic activities” (J Med Chem, 1981)

Legend:
Mus musculus = test: Analgesic activity against AcOH writhing after po administration.
Rattus norvegicus [1] = test: Inhibitory activity on carrageenan-induced paw edema in rats 3h after po administration of 50 mg/kg; assay type: functional
Procedure, shortened: (§1)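 Oral dosing, screened first at 50 mg/kg and retested at 20 and 10 mg/kg if inhibition was 30% or more. Paw volume was remeasured at 3 h, and the increase was compared with controls to give percent inhibition.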

[2] = Acute toxicity was determined 168 hr after a single ip injection to groups of four male ddY mice.; assay type: organism-based; details: mouse, in vivo
Procedure, shortened: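 LD50 calculated by the method of Weil.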

Rattus norvegicus [3] = test: Inhibitory activity on carrageenan-induced paw edema in rats 3h after po administration of 20 mg/kg; assay type: functional
Procedure, shortened: as §1

Rattus norvegicus [4] = test: Inhibitory activity on carrageenan-induced paw edema in rats 3h after po administration of 0.5 mg/kg; assay type: functional; details: read-out: Inhibition
Rattus norvegicus [5] = test: Inhibitory activity on carrageenan-induced paw edema in rats 3h after po administration of 5 mg/kg; assay type: functional; details: read-out: Inhibition
Rattus norvegicus [6] = test: Inhibitory activity on carrageenan-induced paw edema in rats 3h after po administration of 2 mg/kg; assay type: functional; details: read-out: Inhibition
Rattus norvegicus [7] = test: Inhibitory activity on carrageenan-induced paw edema in rats 3h after administration of 20 mg/kg; assay type: functional
Procedure, shortened: as §1

Rattus norvegicus [8] = test: Inhibitory activity on carrageenan-induced paw edema in rats 3h after po administration of 10 mg/kg; assay type: functional
Procedure, shortened: as §1

SMILES	ED50 (Mus musculus) [mg/kg]	inhibition in vivo at 50 mg/kg (Rattus norvegicus [1]) [%]	LD50 at 168 h [2] [mg/kg]	inhibition in vivo at 20 mg/kg (Rattus norvegicus [3]) [%]	inhibition in vivo at 0.5 mg/kg (Rattus norvegicus [4]) [%]	inhibition in vivo at 5 mg/kg (Rattus norvegicus [5]) [%]	inhibition in vivo at 2 mg/kg (Rattus norvegicus [6]) [%]	inhibition in vivo at 20 mg/kg (Rattus norvegicus [7]) [%]	inhibition in vivo at 10 mg/kg (Rattus norvegicus [8]) [%]
COc1ccc(-c2cc(CC(=O)O)cc(NC(C)=O)c2)cc1	> 50	15	> 800						
Nc1cc(CC(=O)O)cc(-c2ccc(Cl)cc2)c1	> 50	16	400						
O=C(O)Cc1cc(F)cc(-c2ccc(Cl)cc2)c1	> 50	38	283	16					
COc1ccc(-c2cc(N)cc(CC(=O)O)c2)cc1	> 50	0	800						
COc1ccc(-c2cc(Cl)cc(CC(=O)O)c2)cc1	> 50	19	570						
O=C(O)Cc1cc(Cl)cc(-c2ccc(Cl)cc2)c1	> 50	45	283	29					
COc1ccc(-c2cc(Cl)cc(C(C)C(=O)O)c2)cc1 (centres undefined)	> 50	8	283						
CC(C(=O)O)c1cc(F)cc(-c2ccccc2)c1 (centres undefined)	> 50	31	566						
CC(C(=O)O)c1cccc(-c2ccc(Cl)cc2)c1 (centres undefined)	45	35	283	31					
CC(C(=O)O)c1cc(Cl)cc(-c2ccccc2)c1 (centres undefined)	> 50	4	168						
CC(C(=O)O)c1cccc(-c2ccccc2)c1 (centres undefined)	26.8	17	566						
CC(=O)Nc1cc(CC(=O)O)cc(-c2ccc(Cl)cc2)c1	> 50	0	476						
CC(=O)Nc1cc(CC(=O)O)cc(-c2ccccc2)c1	> 50	5	> 800						
O=C(O)Cc1cccc(-c2ccc(Cl)cc2)c1	> 50	44	238	< 25					
COc1ccc(-c2cccc(CC(=O)O)c2)cc1	> 50	11	> 800						
Nc1cc(CC(=O)O)cc(-c2ccccc2)c1	> 50	0	566						
COc1ccc(-c2cccc(C(C)C(=O)O)c2)cc1 (centres undefined)	> 50	0	566						
COc1ccc2c(c1)c(CC(=O)O)c(C)n2C(=O)c1ccc(Cl)cc1 [INDOMETHACIN]	3.1				19	45	25		
O=C(O)Cc1cc(F)cc(-c2ccccc2)c1	> 50	50	566					45	26
O=C(O)Cc1cccc(-c2ccccc2)c1	> 50	47	566	0					
CC(C(=O)O)c1cc(F)cc(-c2ccc(Cl)cc2)c1 (centres undefined)	> 50	< 39	200	< 26					
COc1cc(CC(=O)O)cc(-c2ccc(Cl)cc2)c1	16.1	53		65					39
CC(C(=O)O)c1cc(Cl)cc(-c2ccc(Cl)cc2)c1 (centres undefined)	> 50	< 41	200	< 33					
O=C(O)Cc1cc(Cl)cc(-c2ccccc2)c1	> 50	32	283	25					
